Assay outcomes (PubChem)
TROY NFkB inh = blocks TROY-dependent signaling in reporter cells; Q293 LMP1-TROYcd NF-kB luciferase reporter, 4 h; inhibition, % at 10 µM; 360,000 tested, 0.98% active; AID 1347056;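 active means compounds whose plate-normalised and pattern-corrected inhibition of the luciferase reporter signal at the single screening dose is 50% or more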
LGR2 inh = Drosophila LGR2 receptor signaling inhibition | AID 720647 | inhibition, % at 9.99 µM | HEK293 LGR2, CRE-luciferase, bursicon-stimulated, 4 h | 380,000 tested, 0.35% active;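 active means drop in luminescence signal, shown as inhibition above about 50% in the replicate tests, limit read from the data, passing the limit was not always enough; inconclusive means probably only some replicates passing the limit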;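 further: agonist challenge used bursicon conditioned medium at about half maximal strength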
CaV13 FRET inh = Disruptors of the CACNA1D IQ motif to Ca2+-dependent inactivation inhibitor domain association, primary screening, Förster resonance energy transfer in intact living …; HEK cells, CFP/YFP FRET ICDI-IQ, plate reader, 10 min; percent FRET-ratio fall versus neutral wells; inhibition, % at 12.3 µM; 340,000 tested, 0.098% active;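 active means mean replicate inhibition of at least 30% and at least 1% of replicates passing that level; inconclusive means only one of the two criteria is met; inactive means neither criterion is met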;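 further: 0% = median of the neutral control wells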
XiGFP reactiv = X-chromosome reactivation activator; XiGFP mouse fibroblasts, % GFP-positive cells imaging, 3 d; cells co-treated with 5-aza-dC sensitizer; scaled so ellipticine positive control = 100%; activation, % at 7.58 µM; 360,000 tested, 0.055% active; AID 743238;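 active means mean normalized replicate activation at least 10% and every replicate at or above 10%; inconclusive means only one of the two criteria met; inactive means mean below 10% and not all replicates reach 10%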;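 further: 0% = median of on-plate neutral control wells and 100% = ellipticine 6 µM median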
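material = 68-5-11 XiGFP fibroblast line | medium = DMEM plus 5-aza-dC sensitizer | schedule = 3 days compound exposure | benchmarks = positive control ellipticine, 6 µM final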
TWEAK Fn14 block = blocks TWEAK-Fn14 interaction in a reporter cell assay; inhibition, % at 10 µM; 360,000 tested, 2% active; AID 1159606; TWEAK-stimulated Fn14 reporter cells, luciferase luminescence, 8 h; in the data active means inhibition above about 50%
The depositor's hits bear a star; ? = inconclusive; . = not tested or not shown. Hits are enriched below; roughly 2% of the tested compounds scored in any of these assays.

SMILES | TROY NFkB inh | LGR2 inh | CaV13 FRET inh | XiGFP reactiv | TWEAK Fn14 block
Cc1ccc(C(=O)NC(=C(Cl)Cl)S(=O)(=O)c2ccc(C)cc2)cc1 | -35 | -5 | -11 | . | 54*
CCOc1ccc(-c2cc(CCCC(=O)Nc3cccc(OC)c3)no2)cc1 | 24 | -17 | -1 | 0 | 57*
Cc1cccn2c(=O)c3cc(C(N)=S)c(=N)n(CCCOC(C)C)c3nc12 | -8 | . | 34* | . | -38
COc1ccccc1OCc1ccc(C(=O)N(C)c2ccccc2)o1 | 9 | -5 | 39* | 0 | 9
Cc1cc(CNC(=O)COc2cc(F)ccc2[N+](=O)[O-])c2ccccc2n1 | 7 | -10 | -1 | 0 | 77*
O=C(N[C@H]1CC[C@@H](CCNS(=O)(=O)c2ccc(Cl)cc2)O[C@@H]1CO)c1cccnc1 | . | 3 | . | 0 | .
O=C(N/N=C/c1ccccc1)c1n[nH]c2c1CCCC2 | 10 | 31 | -3 | 0 | 54*
CSc1nnc(Cc2cc(=O)[nH]c(=O)[nH]2)n1-c1cc(C)ccc1C | 4 | . | -4 | . | 1
O=C(Nc1ccc(N2CCOCC2)cc1)c1cnsn1 | 72* | . | . | . | 95*
Cc1noc(NS(=O)(=O)c2ccc(N/C=C\C(=O)c3ccncc3)cc2)c1C | -10 | . | -6 | . | 13
C=CCNc1ccc(N2C(=O)CCCC2=O)cc1[N+](=O)[O-] | 13 | 4 | -19 | 0 | 74*
COc1ccc(N(C(=O)c2ccco2)C(C(=O)NC2CCCCC2)c2cccs2)cc1OC (configuration not stated) | . | . | -6 | . | 77*
CC(C)C(=O)NNc1nc2ccccc2s1 | -37 | -27 | -8 | . | -15
CCC(Oc1ccccc1OC)C(=O)Nc1ccc2c(c1)OCCO2 (configuration not stated) | 29 | 9 | -4 | 0 | 59*
COC(=O)c1sccc1N/N=C/c1cccc(Oc2ccccc2)c1 | 71* | 20 | -5 | 0 | 53*
C[C@H](CO)N1C[C@H](C)[C@@H](CN(C)C(=O)NC2CCCCC2)OCCCC[C@H](C)Oc2ccc(NS(=O)(=O)c3ccc(Cl)cc3)cc2C1=O | . | 7 | . | 0 | .
COc1ccc(-c2ccc3c(c2)O[C@H](CN(C)C(C)=O)[C@@H](C)CN([C@H](C)CO)S3(=O)=O)cc1 | . | -7 | . | -1 | .
Cc1cc(C(=O)COC(=O)c2cccc(O)c2)c(C)n1C1CC1 | -10 | 73* | -5 | 0 | 54*
CSc1ccc(S(=O)(=O)N2CCC(C(=O)NCCCn3ccnc3)CC2)cc1 | -11 | -2 | -6 | 0 | 83*
Nc1nc2ccccc2n1/N=C/c1ccc(-c2ccccc2)o1 | -23 | . | -4 | . | 53*
Cc1cc(Cl)ccc1NC(=O)CCC(=O)N/N=C/c1cc([N+](=O)[O-])ccc1O | 25 | 41 | -6 | 0 | 22
COc1cccc(NC(=O)c2cc3ccccc3oc2=O)c1 | 22 | 25 | -1 | 0 | 86*
CN1CCN(CC(=O)N2N=C(c3cccs3)CC2c2ccco2)CC1 (configuration not stated) | 2 | -3 | -5 | 0 | 14
COc1ccc2c(C)c(Cl)c(=O)oc2c1 | -5 | 11 | . | . | -16
COC(=O)c1sc(NC(=S)NC(=O)c2cccc(C)c2)nc1C | 26 | . | -15 | 0 | 14
SMILES | TROY NFkB inh | LGR2 inh | CaV13 FRET inh | XiGFP reactiv | TWEAK Fn14 block
COc1ccccc1NS(=O)(=O)c1cc(NC(=O)c2ccc3ccccc3n2)ccc1Cl | 6 | -7 | -15 | 0 | 19
COc1ccccc1-c1nnc(Sc2nc([N+](=O)[O-])nn2C)o1 | 31 | 31 | -5 | . | 84*
CN(C)CC(=O)N1[C@@H]2c3ccc(-c4ccncc4)c(=O)n3C[C@H]1[C@H](CO)[C@H]2C(=O)NC1CCC1 | . | 8 | . | 0 | .
COc1ccc2c(c1)c(=O)oc1c(C)c(OCc3ccc(C(=O)O)cc3)ccc12 | -25 | -5 | . | . | 2
CC(C)=CCc1cc([C@@H]2COc3c(ccc4c3C=CC(C)(C)O4)C2)c(O)cc1O | 10 | 14 | . | . | 63*
O=C(C[C@H]1CC[C@H](NS(=O)(=O)c2ccc(F)cc2)[C@H](CO)O1)N1CCC(Cc2ccccc2)CC1 | . | 3 | . | -1 | .
CC(C)OCCCn1c(SCC(=O)N2CCc3ccccc32)nc2ccccc2c1=O | 24 | . | -5 | 0 | 91*
O=C(NC(Nc1nc2ccc([N+](=O)[O-])cc2s1)(C(F)(F)F)C(F)(F)F)c1ccccc1Cl | 66* | 35 | -18 | 0 | 90*
O=C(c1cnccn1)N1CC[C@@H]2[C@H]1c1cc(-c3ccccc3)ccc1N[C@@H]2CO | . | -5 | . | 0 | .
Cc1cccc(Oc2ccc(NC(=O)c3ccccc3C(=O)O)cc2)c1 | -29 | -17 | -7 | 0 | 8
CCC(=O)N(C)C[C@@H]1Oc2ncc(C#CC(C)(C)O)cc2C(=O)N([C@H](C)CO)C[C@H]1C | . | -22 | . | 0 | .
O=C(C[C@@H]1C[C@H]2c3cc(NC(=O)C4CCC4)ccc3O[C@H]2[C@@H](CO)O1)NC1CCCCC1 | . | 14 | . | 0 | .
Cc1ccc(C(=O)CSc2nnc3ccccn23)c(C)c1 | 21 | 30 | -6 | 0 | 64*
Cc1ccc2c(c1)[nH]c1c(N3CCN(Cc4ccccc4)CC3)ncnc12 | 68* | . | -5 | . | 96*
COc1cc(OC)c2c(-c3cccc(-c4ccc(OC)c(F)c4)c3)cc(=O)oc2c1 | 4 | -27 | -6 | 1 | -26
C[C@@H]1CN([C@@H](C)CO)C(=O)Cc2cc(NC(=O)CCC(F)(F)F)ccc2O[C@@H]1CN(C)Cc1ccc(C(F)(F)F)cc1 | . | 13 | . | 0 | .
CCCNC(=O)N1[C@H](C#N)[C@H](c2ccc(C#Cc3ccc(F)cc3)cc2)[C@H]1CO | . | 53* | . | 0 | .
CCN(Cc1cc(=O)n2ccsc2n1)c1cccc2ccccc12 | 64* | 29 | -20 | 0 | 97*
O=C(Nc1nc2ccccc2c(=O)s1)c1ccco1 | 5 | 14 | -2 | 0 | 54*
Cc1ccc(C(=O)c2coc3c2C(=O)C(=O)c2ccccc2-3)cc1 | -3 | . | . | . | -33
COc1cccc(C(=O)Nc2ccc3c(c2)C(=O)N(C)C[C@@H](OC)[C@H](C)CN(CC2CC2)[C@@H](C)CO3)c1 | . | -1 | . | 0 | .
CN(C)CCN(Cc1ccc(Cl)cc1)c1ccccn1 | -3 | 11 | -5 | 15* | -8
CC(=O)c1c(C)[nH]c(C(=O)OCCOc2ccccc2)c1C | 62* | 68* | -2 | 0 | -19
Cc1ccccc1-c1ccc(C2[C@@H]3CN(C(=O)C4CCC4)C[C@H]2N3)cc1 (some centres not stated) | . | . | . | 0 | .
COCC#Cc1cnc2c(c1)C(=O)N([C@@H](C)CO)C[C@H](C)[C@H](CN(C)C(=O)c1cccc(F)c1)O2 | . | -3 | . | 0 | .
C=CCOC(=O)C1=C(C)N(C)C(=O)NC1c1cc2c(cc1Br)OCO2 (configuration not stated) | 82* | . | -5 | . | 90*
COc1ccc2c3c(n(C)c2c1)[C@H](CO)N(Cc1ccncc1)CC31CN(C(=O)C2CC2)C1 | . | -15 | . | 0 | .
